# Bioassay records from PubChem BioAssay.
# Only some compounds are listed: those with a hit (about 2% of all), similar ones and a draw of the others.
# ABHD4 inh – ABHD4 (mouse) inhibition, primary FP screen; Q8VD66; purified mABHD4, FP-Rh probe fluorescence polarization; inhibition, % at 8.92 µM; 0.54% of 370,000 active; AID 720543;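 active = inhibition exceeding the mean over every tested compound plus 3 SD, cut at about 30% in these data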;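 note: 0% = plate median of compound wells and 100% = S159A mutant with DMSO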
#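 Test system: mABHD4 protein | Buffer or medium: HEPES pH 7.0 buffer, 150 mM NaCl, 0.01% Pluronic F-127 | Probe or stimulus: FP-Rh fluorescent activity-based probe, added after compound pre-incubation | Timing: Pre-incubation 45 min, probe exposure 60 min, at 25 °C | Technique: Fluorescence polarization, excitation 525 nm, emission 598 nm, BODIPY TMR filters | Repeats: Single well per compound (singlicate)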
# TCR CD3 inh – human TCR-CD3 binding inhibition | TAMRA-labeled TCR probe fluorescence, biochemical | inhibition, % at 9.4 µM | 0.37% of 360,000 active; in the data active = inhibition above about 19%;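 note: recombinant mutant TCR 2C K166C tagged with TAMRA read by polarization; 0% = receptor in buffer alone and 100% = receptor with positive control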
# SIAE inh – blocks human sialic acid acetylesterase; SIAE FP-Rh probe binding, fluorescence polarization; inhibition, % at 9.66 µM; 0.69% of 370,000 active; Q9HAT2;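 active = inhibition above a cutoff: mean of compounds within the control limits plus 3 SD of those, cut at about 17% in these data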;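 note: 0% = plate median of compound wells and 100% = probe without SIAE protein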
# HTRA1 inhibitor – blocks human HTRA1 serine peptidase; Q92743; recombinant HTRA1, FP-rhodamine activity-based probe, fluorescence polarization; 0.5% of 340,000 active; inhibition, % at 5.96 µM; in the data active = inhibition above about 36%;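 note: 0% = enzyme with DMSO and 100% = wells lacking enzyme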
# Target sequence (Q92743 whole entry, looked up): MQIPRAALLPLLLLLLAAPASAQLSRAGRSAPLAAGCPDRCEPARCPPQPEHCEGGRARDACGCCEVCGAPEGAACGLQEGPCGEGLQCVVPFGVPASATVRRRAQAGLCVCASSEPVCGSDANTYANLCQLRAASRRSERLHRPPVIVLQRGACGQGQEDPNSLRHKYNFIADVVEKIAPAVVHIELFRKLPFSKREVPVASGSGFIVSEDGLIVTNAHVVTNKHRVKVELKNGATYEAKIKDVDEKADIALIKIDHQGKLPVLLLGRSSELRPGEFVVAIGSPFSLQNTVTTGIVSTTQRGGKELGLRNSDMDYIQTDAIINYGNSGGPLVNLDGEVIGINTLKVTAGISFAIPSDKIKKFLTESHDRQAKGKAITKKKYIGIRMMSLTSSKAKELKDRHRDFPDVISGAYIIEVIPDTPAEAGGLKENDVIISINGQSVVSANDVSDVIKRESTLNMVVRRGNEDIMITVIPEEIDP
# PAD4 inh – blocks human protein arginine deiminase 4; 0.41% of 330,000 active; AID 485272; inhibition, % at 6.36 µM; recombinant PAD4, RCA probe fluorescence polarization; Q9UM07;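 active = percent inhibition above a cutoff equal to the mean of all tested compounds plus 3 SD, cut at about 15% in these data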;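 note: 0% = PAD4 with RCA probe and DMSO and 100% = probe without PAD4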
# TDP2 absorb – TDP2 (human) inhibition, absorbance primary screen; recombinant TDP2, T5PNP hydrolysis, p-nitrophenol absorbance 415 nm; inhibition, % at 12.8 µM; 0.34% of 370,000 active; AID 720702;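 active = inhibition above the mean of all tested compounds plus 3 SD, set per campaign, cut at about 25% in these data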;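 note: 0% = DMSO with enzyme and 100% = buffer with substrate but no TDP2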
#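 test system = human TDP2 enzyme | input = TDP2 enzyme at 120 nM final | medium = 50 mM Tris-HCl pH 7.5 with Mg2+, KCl, DTT, BSA | also added = T5PNP substrate, 5 mM | times = 2 h at 37 °C | technique = epi absorbance | benchmarks = high control without enzyme, low control DMSO plus TDP2 | replication = each compound tested once, singlicate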
# SIAE confirm – confirmation of human SIAE inhibitors; shares compounds with SIAE inh; SIAE FP-Rh activity-based probe, fluorescence polarization; inhibition, % at 9.66 µM; 13% of 2,300 active; AID 1117263;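 active = mean inhibition of the replicates above the hit cutoff set in the primary screen, cut at about 17% in these data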;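 note: 0% = SIAE with DMSO and probe and 100% = probe without SIAE; inhibitors lower polarization as more probe stays unbound to SIAE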
# An asterisk follows results filed as active; / = no result shown; ! = a repeat was not active.
SMILES,ABHD4 inh,TCR CD3 inh,SIAE inh,HTRA1 inhibitor,PAD4 inh,TDP2 absorb,SIAE confirm
CC#CCOCC1CN(C)C(=O)O1 (centres undefined),3.0,-2.1,-1.5,1.7,/,0.9,/
COc1ccc(NC(=O)CN2C(=O)C(C)Oc3ccc(C)cc32)cc1 (centres undefined),3.1,-2.1,20.7*,0.0,-1.8,8.0,7.1
NNC(=O)COc1ccc2oc3c(c2c1)CCCC3,-17.9,0.0,0.3,-28.9,-0.4,-0.1,/
CCOC(=O)N1[C@@H]2C=C(C)[C@@H]2[C@@H]2[C@@H](C)C(=O)N21,-0.1,2.9,78.2*,4.7,-4.9,3.5,85.6*
Cc1nn(CC(=O)N2CCN(S(=O)(=O)c3ccccc3)CC2)c(C)c1[N+](=O)[O-],-0.6,5.0,17.7*,0.8,-4.7,2.6,1.6
CNC(=S)N1CCc2ccccc2C1,4.8,-1.8,29.7*,-1.4,0.3,10.6,5.2
CN1C(=O)C(=O)N(CC(=O)Nc2ccccc2OC(F)F)C1=O,-4.5,-5.7,2.3,8.2,1.1,-4.7,/
CCOc1ccc(N(C(C)C(=O)N2CCCCCC2)S(C)(=O)=O)cc1 (centres undefined),1.0,9.5,18.3*,5.0,-4.8,19.8,-2.4
Cc1ccc2nc(-c3ccncc3)c(NC3CCCC3)n2c1,-2.8,-8.1,4.2,-6.5,-1.7,-3.3,/
CC1=C(C)CC(C(=O)NC2CCCC2)C(C(=O)O)C1 (centres undefined),-1.8,2.5,6.0,0.9,/,1.6,/
CCN(CC)c1ccc(/C=N/NC(=O)c2cccc(S(=O)(=O)Nc3ccccc3OC)c2)c(O)c1,23.0,14.7,35.3*,36.5*,1.3,-2.8,7.7
O=C(O)CCC(=O)Nc1nc2nccc(-c3ccccc3)n2n1,1.3,-0.3,-6.8,2.9,-2.5,10.2,/
CC1CCc2onc(C(=O)NCc3ccco3)c2C1 (centres undefined),3.1,6.9,21.4*,4.6,1.8,3.6,3.4
COc1ccc(-c2c(Cc3ccccc3)nc(NC(=O)c3ccccc3F)n2C)cc1,-12.8,/,40.9*,/,/,2.3,3.2
COc1cc(/C=C(/C#N)c2ccc(C)cc2)ccc1Oc1ccc([N+](=O)[O-])cn1,-11.8,2.0,34.7*,2.6,-3.3,-2.8,-2.3
CC(=O)Nc1cccc(C(=O)OC(C)C(=O)N2CCc3ccccc32)c1 (centres undefined),1.7,1.5,0.5,1.8,-1.1,13.1,/
CN(c1ccccc1)S(=O)(=O)c1cccc(C(=O)NCCc2ccc(O)c(O)c2)c1,27.9,-3.0,17.4*,24.7,-1.4,4.9,2.3
COc1ccccc1NC(=S)N/N=C/c1cccc(C)c1,-8.8,4.8,4.0,-12.3,1.6,8.0,/
CC(=O)N1CC=CC1(CC(C)C)C(=O)NCc1cc(F)cc(C(F)(F)F)c1 (centres undefined),-11.8,-7.6,-1.1,-7.5,0.5,-12.0,/
CCCCN1C(=O)C(CC(=O)NC2CCCCC2)CC(C(=O)N2CCCCCC2)=C1C (centres undefined),-0.6,-8.2,-0.4,/,/,7.5,/
Cc1ccc(C(=O)N/C(=C/c2ccc(Cl)cc2)C(=O)NCC2CCCO2)cc1 (centres undefined),1.1,-2.2,29.4*,1.4,-0.7,-8.2,-4.0
CC(Cc1nnc(N)s1)c1ccccc1 (centres undefined),-12.3,-4.3,4.2,10.1,1.4,-13.1,/
COc1ccc(NC(=O)CSc2ccc(-c3ccco3)nn2)cc1OC,2.0,1.6,18.5*,4.6,0.4,18.7,-2.0
CN(C)c1ccc(C(CNS(=O)(=O)c2ccc(F)c(F)c2)c2c[nH]c3ccccc23)cc1 (centres undefined),-9.8,4.1,27.5*,10.8,2.3,-4.1,3.2
CC(C)Cn1c(N)c(C(=O)NCCN2CCOCC2)c2nc3ccccc3nc21,0.7,-6.1,-3.4,-7.2,-4.3,9.0,/
Cc1cccc(NC(=S)N/N=C2\CC(C)(C)Oc3ccc(O)cc32)c1,28.2,-2.2,40.9*,7.5,-1.6,-6.5,16.7
CN(C)c1ccnc(Nc2ccccc2)c1C#N,-3.2,0.0,5.3,/,2.8,9.1,/
